Results on four compounds are retold here after ChEMBL document CHEMBL1811872, “Tryptophan 2,3-dioxygenase (TDO) inhibitors. 3-(2-(pyridyl)ethenyl)indoles as potential anticancer immunomodulators” (J Med Chem, 2011).

The target in data set [1] is T1, MAO-A (amine oxidase [flavin-containing] A) (Homo sapiens, UniProt P21397).
T1 sequence (P21397 whole entry): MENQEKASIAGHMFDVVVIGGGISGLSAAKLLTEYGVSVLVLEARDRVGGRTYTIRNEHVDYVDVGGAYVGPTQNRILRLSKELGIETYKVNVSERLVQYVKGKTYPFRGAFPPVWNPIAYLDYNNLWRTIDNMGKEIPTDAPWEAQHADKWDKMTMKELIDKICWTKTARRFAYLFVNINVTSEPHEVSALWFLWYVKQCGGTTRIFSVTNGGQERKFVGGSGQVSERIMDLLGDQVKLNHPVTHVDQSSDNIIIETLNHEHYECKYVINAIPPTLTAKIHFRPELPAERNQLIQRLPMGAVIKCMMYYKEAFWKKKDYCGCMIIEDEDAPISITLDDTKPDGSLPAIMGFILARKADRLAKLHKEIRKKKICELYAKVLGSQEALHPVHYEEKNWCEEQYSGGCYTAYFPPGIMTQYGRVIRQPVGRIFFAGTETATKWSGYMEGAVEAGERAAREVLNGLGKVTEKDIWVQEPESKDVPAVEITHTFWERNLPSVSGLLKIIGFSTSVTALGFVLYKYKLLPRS
The data set is described as follows: Inhibition of MAO-A at 10 uM relative to control.

Data set [2] has as its target T2, MAO-B (amine oxidase [flavin-containing] B) (Homo sapiens, UniProt P27338).
T2 sequence (P27338 whole entry): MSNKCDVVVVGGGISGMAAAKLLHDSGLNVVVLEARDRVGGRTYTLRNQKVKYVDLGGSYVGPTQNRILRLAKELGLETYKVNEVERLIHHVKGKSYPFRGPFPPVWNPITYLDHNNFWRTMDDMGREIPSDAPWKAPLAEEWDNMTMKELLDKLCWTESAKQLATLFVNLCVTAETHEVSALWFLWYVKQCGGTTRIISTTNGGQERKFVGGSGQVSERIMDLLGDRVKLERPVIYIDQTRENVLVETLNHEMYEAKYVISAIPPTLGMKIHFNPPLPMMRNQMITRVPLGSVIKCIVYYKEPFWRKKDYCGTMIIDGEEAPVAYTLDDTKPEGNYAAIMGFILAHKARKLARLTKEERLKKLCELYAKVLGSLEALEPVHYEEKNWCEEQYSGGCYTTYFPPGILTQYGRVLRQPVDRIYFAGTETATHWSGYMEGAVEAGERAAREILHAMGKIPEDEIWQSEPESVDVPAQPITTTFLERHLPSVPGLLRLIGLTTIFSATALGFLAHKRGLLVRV
The data set is described as follows: Inhibition of MAO-B at 10 uM relative to control.

The next data set has as its system Mus musculus. Put plainly: Toxicity in mouse P815B cells expressing TDO xenografted immunized mouse at 160 mg/kg/day, po administered with water. Type of data set: organism-based. Details: route oral. The conditions noted are these: in vivo.
Data set [3] is described as follows: Plasma concentration in DBA/2 mouse at 160 mg/kg/day, po administered for 7 days with water. Type of data set: ADME, organism-based. Details: route oral. In a few lines:
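DBA/2 mice received the compound dissolved in drinking water (1 mg/mL) ad libitum. Mean water intake was 4.0 mL/mouse/day, giving about 160 mg/kg/day. Plasma levels of compound, L-Trp and kynurenine were measured at days 0, 1, 2 and 7.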

The target in data set [4] is Tryptophan 2,3-dioxygenase (Mus musculus, UniProt P48776). The data set is described as follows: Inhibition of mouse TDO expressed in mouse P815B cells assessed as inhibition of tryptophan catabolism by measuring kynurenine production after 8 hrs by HPLC analysis. The data set is classed as cell-based.
A short description of data set [5]: Cytotoxicity against mouse P815B cells […] by MTT assay. The data set is classed as functional. The conditions noted are these: read-out: LD50 (the source's name). (In general: Formazan colour is commonly taken as a measure of viable cells.)
Data set [6] in a line: Chemical stability of the compound in phosphate buffered saline assessed as compound remaining at pH 7.4 after 1.5 hrs. Type of data set: physicochemical. The conditions noted are these: read-out: Stability. The gist of the method: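 Compound was incubated in phosphate-buffered saline, pH 7.4, for 1.5 h; read-out was the percentage of compound recovered.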
Data set [7] is described as follows: Solubility of the compound in phosphate buffered saline at pH 7.4. The data set is classed as physicochemical. The gist of the method: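 Solubility was measured experimentally in phosphate buffer (PBS), pH 7.4, at room temperature.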
Data set [8] is described as follows: Displacement of [3H]RX821002 from adrenergic alpha2 receptor. For orientation: Loss of bound radioactivity is the signal in a displacement assay; it reports binding, not function.
The nature of data set [9]: Displacement of [3H]prazosin from adrenergic alpha1 receptor.
In data set [10] the target is 5-hydroxytryptamine receptor 2B (Homo sapiens, UniProt P41595). Put plainly: Displacement of [125I](+/-)-DOI from human 5HT2B receptor.

Bounds are passed on as bounds.

5-hydroxytryptamine receptor 2B, sequence (P41595 whole entry): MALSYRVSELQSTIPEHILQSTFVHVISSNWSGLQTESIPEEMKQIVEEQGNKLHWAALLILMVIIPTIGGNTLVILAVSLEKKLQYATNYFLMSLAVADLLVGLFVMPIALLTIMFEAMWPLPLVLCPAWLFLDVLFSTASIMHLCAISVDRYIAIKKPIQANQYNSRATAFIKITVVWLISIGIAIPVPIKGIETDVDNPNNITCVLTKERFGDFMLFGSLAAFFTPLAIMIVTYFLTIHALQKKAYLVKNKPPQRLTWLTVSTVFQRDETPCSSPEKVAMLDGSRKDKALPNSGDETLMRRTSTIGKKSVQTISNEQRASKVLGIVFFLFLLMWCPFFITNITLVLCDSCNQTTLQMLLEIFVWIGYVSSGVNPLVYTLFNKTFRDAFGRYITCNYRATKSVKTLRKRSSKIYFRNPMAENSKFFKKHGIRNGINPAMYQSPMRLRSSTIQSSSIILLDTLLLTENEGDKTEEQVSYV
Tryptophan 2,3-dioxygenase, sequence (P48776 whole entry): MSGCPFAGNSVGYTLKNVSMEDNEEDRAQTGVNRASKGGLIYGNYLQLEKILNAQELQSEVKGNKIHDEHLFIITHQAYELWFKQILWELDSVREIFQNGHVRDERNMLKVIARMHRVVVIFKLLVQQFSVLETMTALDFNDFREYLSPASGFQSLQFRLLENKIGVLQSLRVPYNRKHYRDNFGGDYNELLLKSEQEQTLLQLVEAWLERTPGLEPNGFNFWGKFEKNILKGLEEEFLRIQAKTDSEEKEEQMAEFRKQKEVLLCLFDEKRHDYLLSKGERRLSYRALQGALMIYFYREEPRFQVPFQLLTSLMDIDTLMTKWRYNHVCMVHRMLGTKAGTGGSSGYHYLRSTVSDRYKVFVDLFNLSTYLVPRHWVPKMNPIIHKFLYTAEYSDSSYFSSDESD

On to `Fc1ccc2c(/C=C/c3nnn[nH]3)c[nH]c2c1`, for which the inhibition at 10 µM in [1] and in data set [2] was less than 10% throughout. Further, the Activity result in the data set with Mus musculus was “Non-toxic”. The concentration at 168 h in data set [3] is 60 µM. Moreover, the IC50 – broadly, the point on the concentration scale where inhibition reaches its midpoint – in data set [4] amounted to 2000 nM. Moreover, the CC50 in [5] was more than 400000 nM. The remaining at 1.5 h in [6] turned out to be 93.3%. In addition, the solubility (commonly the dissolved amount per volume that the medium holds) in data set [7] is more than 300 µM.

Turning to `COC(=O)[C@@H]1[C@H]2C[C@H]3c4[nH]c5ccccc5c4CCN3C[C@@H]2CC[C@@H]1O` [YOHIMBINE], in [8], the affinity corresponds to a Ki of 33 nM.

For the compound `COc1cc2nc(N3CCN(C(=O)c4ccco4)CC3)nc(N)c2cc1OC` [PRAZOSIN], affinity in data set [9] was put at a Ki of 0.071 nM.

With `COc1cc(CC(C)N)c(OC)cc1I` (racemic), the inhibitory constant (Ki) (in general, a dissociation constant, usually derived from enzyme kinetics or from competition with a known ligand) in [10] came out at 2 nM. That is a single-digit nanomolar value.
